Compound activity (PubChem BioAssay)
PolyA inh: yeast polyadenylation inhibition. AID 1875. S. cerevisiae SKY197-pL101 polyadenylation reporter, beta-gal luminescence; efflux-impaired pdr1/pdr3 knockout yeast; score 100 = 6 SD above DMSO. activity score, % at 12 µM. 300,000 compounds, 0.02% hits;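 active = lowest replicate activity score at least 50, where 100 means six control SD above control mean; inconclusive = lowest score under 50 but half or more replicates reach 50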;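 note: yeast exposed to compound for 9 h at 30 °C; higher score means more reporter readthrough which indicates perturbed polyadenylation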
L major viab: Leishmania major promastigote growth inhibition; 200,000 compounds, 9% hits; inhibition, % at 10 µM; Leishmania major promastigotes, resazurin fluorescence viability; in the data active = inhibition above about 50%;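 note: promastigotes grown with compound for 44 hours at 28 °C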
Calb FLC: affects C. albicans growth with fluconazole. growth inhibition, % (test concentration not listed). AID 1979. 300,000 compounds, 0.57% hits. C. albicans CaCi-2 (fluconazole-resistant clinical isolate) + fluconazole, Alamar Blue growth, 48 h;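 active = growth inhibition above about 58% in most replicates, limit read from the data, passing the limit was not always enough; inconclusive = exactly half the replicates above a set limit; inactive = most replicates below a set limit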;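 note: all wells also contain fluconazole at 8 µg/ml as a sub-toxic cotreatment; 0% = median of DMSO wells and 100% = median of geldanamycin control wells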
T cruzi repl: blocks replication of Trypanosoma cruzi. T. cruzi beta-gal in NIH3T3, luminescence, 90 h. inhibition, % (test concentration not listed). 300,000 compounds, 1.4% hits. AID 1885;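 active = mean inhibition across valid replicates above about 55%, limit read from the data; inconclusive = mean below that limit but half or more replicates reach it; inactive = mean below it, under half of replicates reach it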;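 note: signal also drops with host cell toxicity which is not excluded here; 0% = plate median of DMSO wells and 100% = zero luminescence signal; higher percent means less beta-gal luminescence so fewer parasites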
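Material: NIH/3T3 host cells with β-galactosidase reporter T. cruzi; Input: 5,000 host fibroblasts per well; Medium: DMEM, 2% fetal bovine serum; Compound: 50 nL DMSO compound solution per well; Schedule: 3 h host attachment, then at least 90 h co-culture; Detection: luminescent β-galactosidase signal after 60 min lysis.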
NALP1 inh: blocks the NALP1 inflammasome reconstituted in yeast | S. cerevisiae NALP1/ASC/caspase-1 growth, X-gal OD620, 72 h | inhibition, % at 10 µM | 280,000 compounds, 0.61% hits; in the data active = inhibition mostly above about 24%, no sharp cut-off; inactive = mostly below about 32%
NALP3 yeast inh: blocks the NALP3 inflammasome reconstituted in yeast; Yeast reconstituted NLRP3/ASC/caspase-1, beta-gal luminescence, 24 h; inhibition, % at 10 µM; 330,000 compounds, 0.39% hits; AID 2825;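 active = inhibition of 50% or more; inactive = inhibition below 50%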;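 note: plate controls were induced DMSO wells for no effect and uninduced yeast grown without galactose for full effect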
* marks the source's active call; other numbers are inactive results; ? = inconclusive; . = no result shown. Only a selection was taken, and hits are over-represented in it overall.

SMILES | PolyA inh | L major viab | Calb FLC | T cruzi repl | NALP1 inh | NALP3 yeast inh
CCOc1ccc(OCCC(=O)OC(C)C(=O)Nc2ccc(C(C)=O)cc2)cc1 (configuration not stated) | -6 | . | 7 | 8 | 6 | 3
CCCCCCn1c2c(c(=N)c3c1CCC3)CCC2 | -1 | 100* | -4 | 84* | 15 | 1
Cc1nn(CC(N)=O)c(=O)c2ccccc12 | 3 | 100* | 1 | 58* | 12 | 18
N#CCSc1nnc(Nc2ccccc2)s1 | -3 | 65* | 16 | 13 | 9 | 16
O=Cc1cc(N=Nc2ccccc2Cl)ccc1O | -46 | 47 | 86* | 2 | -8 | 47
CSc1ccc(/C=C/C(=O)c2ccc(O)cc2)cc1 | 4 | 40 | 42 | 9 | 59* | 41
O=C(CSc1nnc(CN2CCCCC2)n1-c1ccccc1)c1ccc2c(c1)OCO2 | 8 | -7 | 0 | 11 | 37 | 11
O=C(NCc1cccnc1)c1cc(Sc2cccc(Cl)c2)nc2ccccc12 | -4 | 68* | -2 | 15 | 21 | 9
Cc1sc2nc(-c3cccnc3)nc(Cl)c2c1-c1ccccc1 | 4 | 61* | 1 | 20 | . | 15
CCN1CCN(c2cc(C)c3cc(NC(=O)c4ccccc4F)ccc3n2)CC1 | . | 51* | . | . | 37* | .
CC1CCCN(CCC(=O)Nc2ccccc2)C1 (configuration not stated) | 1 | -1 | -22 | -11 | 13 | 10
CCOC(=O)c1cc(NC(=O)N(CC)CC)c(C)nc1C | 5 | -2 | 5 | -15 | 37* | 5
Cc1cc(Cl)c(S(=O)(=O)N2CCCCCC2)cc1OCC(=O)NC1CCCCC1 | 5 | 96* | -12 | 28 | -4 | 17
COc1ccc([N+](=O)[O-])cc1NC(=O)COC(=O)c1ccc(O)cc1 | 4 | . | -3 | -11 | 17 | 3
Cc1ccc(S(=O)(=O)N(C)c2cc(S(=O)(=O)N3CCC(C)CC3)c(C)cc2C)cc1 | -17 | 77* | -1 | 14 | 16 | 8
CC1CN(CCCCOc2ccc(F)cc2)CC(C)O1 (configuration not stated) | -50 | 85* | 10 | 6 | -13 | -19
CC(O)[C@@H](NC(=O)C1CCC(CNC(=O)[C@H](Cc2ccccc2)NC(=O)OC(C)(C)C)CC1)C(=O)O (some centres not stated) | 1 | . | -10 | -2 | 6 | 8
COc1ccc(C(CNC(=O)c2c(C)nn(Cc3ccc(C)cc3)c2Cl)N2CCOCC2)cc1 (configuration not stated) | . | . | . | . | . | 7
C/C(CC1CC2=C(CC1(C)C)C(C)(C)CCC2)=N\NC(N)=S (configuration not stated) | -5 | 101* | -3 | 56* | -1 | 48
COCCCNCCOCCOc1c(OC)cccc1OC | -14 | 83* | -9 | 25 | 24* | 7
COc1cc(C(=O)n2nc(C)cc2C)ccc1O | -6 | -4 | -1 | -9 | 0 | 5
O=C(Nc1cccc(S(=O)(=O)Nc2ccc(Cl)cc2)c1)c1cc2c(s1)CCCC2 | -3 | 34 | -8 | 65* | 28 | 1
CCOc1ccc(S(=O)(=O)N2CCN(C(=O)c3cccn3C)CC2)cc1 | 9 | 4 | -7 | -2 | 12 | 3
CCN(CC)C(=O)Cn1cc(S(=O)(=O)CC(=O)NCCc2ccc(OC)c(OC)c2)c2ccccc21 | 10 | 3 | 1 | -2 | 20 | 8
Cc1cccc(C2(c3cccc(C)c3)CC2C(=O)Nc2ccc([N+](=O)[O-])cc2O)c1 (configuration not stated) | 5 | 99* | 39 | 5 | 16 | 16
SMILES | PolyA inh | L major viab | Calb FLC | T cruzi repl | NALP1 inh | NALP3 yeast inh
COc1ccc(S(=O)(=O)N2CCN(Cc3ccccc3)CC2)cc1OC | -9 | . | -4 | -18 | -2 | 8
Cc1ccc(-c2nn(-c3cc(N4CCNCC4)ccc3[N+](=O)[O-])c(=O)c3ccccc23)cc1 | 0 | 101* | 12 | 73* | 8 | 9
Cc1cc(N)n2nc(C)c(-c3ccccc3)c2n1 | 12 | 17 | 27 | 6 | 19 | .
COc1ccc(-c2nn(-c3ccccc3)cc2CO)cc1 | -14 | 17 | 3 | -1 | 12 | 20
CC(C)(C)c1ccc(OCc2ccc(C(=O)Nc3cccnc3)o2)cc1 | -8 | . | 7 | 6 | 11 | 20
OCC1(CCCc2ccccc2)CCN(Cc2cnc(N3CCOCC3)s2)CC1 | -11 | 79* | 13 | 59* | 16 | 4
Cc1ccc(C(=O)NCC(=O)N2CCC(Cc3ccccc3)CC2)cc1 | 2 | . | 8 | 4 | 8 | 34
Cc1ccc2cc(CN(CC3CCCO3)C(=S)Nc3ccccc3)c(=O)[nH]c2c1C (configuration not stated) | 13 | 67* | 13 | -26 | 26 | 21
Oc1c(C=Nc2ccccc2Cl)[nH]c2ccccc12 | 18 | . | -37 | -15 | 2 | -4
CCN(CC)CCNC(=O)c1cc2c(s1)-c1ccccc1SC2 | 5 | . | -1 | 55* | 12 | 10
O=C(O)c1cccc(-n2sc3ccccc3c2=O)c1 | . | . | . | . | . | 23
O=C(CN=C1NS(=O)(=O)c2ccccc21)OCC(=O)c1ccccc1 | -5 | . | 8 | -21 | 13 | 3
COC(=O)c1cccnc1-n1c(=O)c2cccnc2n(Cc2cccc(C(F)(F)F)c2)c1=O | -13 | 22 | -3 | 6 | -15 | 8
Cc1ccc(S(=O)(=O)Nc2ccc(O)c(Sc3ncn[nH]3)c2)cc1 | 20 | -1 | 10 | 1 | -4 | 7
Cc1cc(C)n(-c2ccc(C(=O)NCc3ccc(F)cc3)cc2)n1 | 8 | 15 | -5 | -1 | 29* | 10
CC(C)(C)C1CCC(OCC(O)CN2CCN(Cc3ccccc3)CC2)CC1 (configuration not stated) | -20 | 91* | 2 | 57* | 14 | 28
COC(=O)c1cc2c(ccn2-c2ccc(F)cc2)n1C(C)C | -6 | 0 | -3 | 27 | 14 | -4
NS(=O)(=O)c1ccc(Nc2ccc([N+](=O)[O-])c3nonc23)cc1 | -21 | . | 11 | 11 | . | 38
COc1cc(C2c3c(oc4ccccc4c3=O)C(=O)N2c2nccs2)ccc1O (configuration not stated) | -1 | . | 20 | 0 | . | 14
COc1ccc(C(=O)NNC(=O)Nc2ccc(Cl)cc2)cc1 | 11 | -1 | 6 | 3 | 19 | 38
COc1cccc(CN2CCNC(=O)C2CC(=O)NCC2CCOCC2)c1 (configuration not stated) | ? | . | 10 | -10 | -5 | 12
CCOc1ccc(NC2=C(Cl)C(=O)N(C3CCCCC3)C2=O)cc1 | -12 | -8 | -23 | 15 | 28 | 6
CCN(CC)CCNc1cc(C)c(C#N)c2nc3ccccc3n12 | -5 | . | 7 | 57* | 10 | 24
O=C(CN(Cc1cccs1)S(=O)(=O)c1ccc(S(=O)(=O)NC2CCCCC2)cc1)Nc1ccccc1 | 3 | 41 | -1 | 57* | -22 | 9
Clc1ccc(Cl)c(OCCN2CCCC2)c1 | 2 | . | -12 | 6 | 1 | 23
